We go through 13 compounds from article PMC8113979 (Inorganic chemistry, 2017).

Like-named read-outs stand apart in the source and are kept apart here.

The nature of data set [1]: N-methylimidazole challenge. The following applies: 1 mM complex, 5 mM N-methylimidazole, pH 7.4 PBS, 37 °C, 24 h. The format is physicochemical. In outline:
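Complex at 1 mM final in pH 7.4 PBS with 5 mM N-methylimidazole as competing ligand. Analysed by RP-HPLC right after mixing, then again after 24 h at 37 °C. C18 column (250 × 4.6 mm, 5 μm), 1 mL/min, UV at 220 and 260 nm. Gradient: 10% MeOH/water with 0.1% TFA for 5 min, then linear to 100% MeOH (0.1% TFA) over 20 min. Starting, mono- and disubstituted species quantified from peak areas.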

Data set [2] is described as follows: Cyclic voltammetry in anhydrous DMF. The format is physicochemical. The conditions noted are these: vs SCE, glassy carbon, 0.10 M TBAP, 100 mV/s, 25 °C; for Epc, Co(III/II): irreversible peak potential.
The test system of data set [3] is A549 (human lung cancer) cells. As to the kind of experiment: MTT cytotoxicity assay in A549 cells. The format is cell-based.
Data set [4] has as its system hypoxic cells. The following applies: uptake, hypoxia vs normoxia; cited from earlier work.
For data set [5] the following is noted: value reported for the hypoxia-imaging agent; cited from earlier work.
Data set [6] deals with MRC-5 (human lung fibroblast) cells. Description: MTT cytotoxicity assay in MRC-5 cells. The format is cell-based. The conditions noted are these: read-out: IC50 MRC-5 Normoxia, MRC-5 normal lung fibroblasts.
Data set [7] concerns HeLa and A549 cell lines. The format is cell-based, human.
In data set [8] the test system is A549 cells. Description: Cellular uptake of cobalt by GFAAS, normalised to protein. The conditions noted are these: A549, 100 μM complex, 24 h. The format is cell-based, human.
Data set [9] has as its system HeLa (human cervical cancer) cells. As to the kind of experiment: MTT cytotoxicity assay in HeLa cells. It is filed as cell-based. The following applies: for IC50: Homo sapiens, HeLa. For orientation: Tetrazolium dyes change colour on reduction, which living cells bring about.
For data set [10] the following is noted: observed in other studies; cited from earlier work.
The mark [11] stands for this setting: read-out: IC50 Without TM, A549, without tetrathiomolybdate.

Turning to `CC(=NN=C(N)[S-])C(C)=NN=C(N)[S-].NCc1ccccc1.NCc1ccccc1.O=[N+]([O-])[O-].[Co+3]` [[Co(ATS)(BnA)2]^+], in [1], the “% Disubstituted” value was 93%, the “% Intact” value is 0% and the “% Monosubstituted” value is reported as 7%. In data set [2], the “E1/2,Co(II/I)” value is listed as −1.18 V and the “Epc, Co(III/II)” value was −0.83 V.

Regarding `[SH-].[SH-].[S]=[Mo]=[S]` [TM, tetrathiomolybdate], in [3] (A549, 5 μM concentration), the “effect on cell viability” value is on record as “a TM does not affect the cell viability at 5 μM concentration”.

With `CC(=NN=C(N)[S-])C(C)=NN=C(N)[S-].O=[N+]([O-])[O-].[Co+3].c1c[nH]cn1.c1c[nH]cn1` [[Co(ATS)(Im)2]^+], in data set [1], the “% Disubstituted” value was determined as 46%, the “% Intact” value amounted to 11% and the “% Monosubstituted” value was found to be 43%. Further, in data set [2], the “E1/2,Co(II/I)” value is given as −1.19 V and the “Epc, Co(III/II)” value was −0.86 V.

As for `CN=C([S-])N/N=C(C)/C(C)=N/NC([S-])=NC.[Cu+2]` [[Cu(ATSM)]], in data set [4], the hypoxia selectivity is recorded as 5 ×. The reduction potential in [5] is recorded as −0.59 V.

Take `N.N.[Cl][Pt][Cl]` [Cisplatin, cisplatin]: the IC50 in data set [6] was determined as 3.5 ± 1.2 µM. The “difference in activity under hypoxic versus normoxic conditions” value in data set [7] is “no difference”.

For `CC(C=NN=C(N)[S-])=NN=C(N)[S-].O=[N+]([O-])[O-].[Co+3].c1c[nH]cn1.c1c[nH]cn1` [[Co(PTS)(Im)2]^+], in data set [1], the “% Disubstituted” value came out at 54%, the “% Intact” value worked out at 7% and the “% Monosubstituted” value came to 39%. Besides, in data set [2], the “E1/2,Co(II/I)” value is “–1.12 V” and the “Epc, Co(III/II)” value was “–0.84 V”.

Turning to `CC(C=NN=C(N)[S-])=NN=C(N)[S-].NCc1ccccc1.NCc1ccccc1.O=[N+]([O-])[O-].[Co+3]` [[Co(PTS)(BnA)2]^+], in data set [1], the “% Disubstituted” value is reported as 93%, the “% Intact” value is reported as 1% and the “% Monosubstituted” value was found to be 6%. In [2], the “E1/2,Co(II/I)” value was “–1.14 V” and the “Epc, Co(III/II)” value is listed as “–0.84 V”.

Turning to `CC(C=NN=C(N)[S-])=NN=C(N)[S-].N.N.O=[N+]([O-])[O-].[Co+3]` [[Co(PTS)(NH3)2]^+], in data set [1], the “% Disubstituted” value is on record as 22%, the “% Intact” value is on record as 56% and the “% Monosubstituted” value is given as 22%. Further, in data set [2], the “E1/2,Co(II/I)” value was “–1.11 V” and the “Epc, Co(III/II)” value is “–0.92 V”.

Regarding `O=[N+]([O-])[O-].O=[N+]([O-])[O-].[Co+2]` [Co(NO3)2, reference compound], the 50% inhibitory concentration (IC50) in [6] is > 500 µM. Besides, in data set [8], the “Hypoxia/Normoxia Ratio of uptake” value is 0.88 ± 0.09, the “Co/Protein (Hypoxia)” value worked out at 33 ± 3 pg/µg and the “Co/Protein (Normoxia)” value came out at 37 ± 2 pg/µg.

On to `Nc1n[n+]([O-])c2ccccc2[n+]1[O-]` [Tirapazamine], for which the hypoxia selectivity index in data set [9] (HeLa cells, in our lab) is given as 3.3. Besides, the half-inhibitory concentration (IC50) in data set [9] (read-out: IC50 HeLa Hypoxia) is 13 ± 4.2 µM; in data set [9] (read-out: IC50 HeLa Normoxia), 44 ± 19 µM; in [3] (Homo sapiens, A549, read-out: IC50 A549 Hypoxia), 11 ± 6.5 µM; in data set [3] (Homo sapiens, A549, read-out: IC50 A549 Normoxia), 60 ± 5.4 µM. Besides, in data set [10], the “typical hypoxia selectivity index” value is 10.

In the case of `NC(=S)N/N=C/C=N/NC(N)=S` [GTS, glyoxal bis(thiosemicarbazone)], the figures for the half-inhibitory concentration (IC50) in data set [3] (setting [11]) and in data set [6] were 0.02 ± 0.01 µM and > 20 µM, respectively.

With `NC([S-])=NN=CC=NN=C(N)[S-].O=[N+]([O-])[O-].[Co+3].c1c[nH]cn1.c1c[nH]cn1` [[Co(GTS)(Im)2]^+], the IC50 in [3] (setting [11]) was 2.6 ± 0.4 µM. Moreover, in data set [6], the concentration for half-maximal inhibition (IC50) is > 250 µM. In data set [8], the “Hypoxia/Normoxia Ratio of uptake” value stood at 1.40 ± 0.09, the “Co/Protein (Hypoxia)” value was found to be 20 ± 1 pg/µg and the “Co/Protein (Normoxia)” value is 15 ± 1 pg/µg. In addition, in data set [1], the “% Disubstituted” value was 58% and the “% Intact” value was found to be 6%. In data set [2], the “E1/2,Co(II/I)” value was “–1.00 V” and the “Epc, Co(III/II)” value is reported as “–0.72 V”.

As to `CC(=NN=C(N)[S-])C(C)=NN=C(N)[S-].N.N.O=[N+]([O-])[O-].[Co+3]` [[Co(ATS)(NH3)2]^+], in data set [1], the “% Disubstituted” value was 35%, the “% Intact” value is 38% and the “% Monosubstituted” value came out at 27%. Moreover, in data set [2], the “E1/2,Co(II/I)” value was −1.18 V and the “Epc, Co(III/II)” value was −1.10 V.

What is called IC50 is the concentration at which inhibition is half-maximal.
